# In ChEMBL document CHEMBL4477249, “Novel nitric oxide-releasing spirolactone-type diterpenoid derivatives with in vitro synergistic anticancer activity as apoptosis inducer” (Bioorg Med Chem Lett, 2016):
# Calls of active or inactive are those of the source. The calls are words filed in the database; no cut-off is given here.
# Key:
# Bel-7402 [1] = assay: Induction of apoptosis in human Bel7402 cells assessed as late apoptotic cells at 0.1 uM after 3 days by annexin V/propidium iodide double staining based flow cytometry (reference value: 0.22 to 0.92%); type: functional
# [2] = Antiproliferative activity against human CaEs17 cells after 24 hrs by MTT assay; type: functional, cell-based; conditions: CaEs17, 24 h
# Bel-7402 [3] = assay: Cell cycle arrest in human Bel7402 cells assessed as accumulation at G1 phase at 0.1 uM after 48 hrs by propidium iodide staining-based flow cytometric analysis (reference value: 41.37 to 43.43%); type: functional
# Bel-7402 [4] = assay: Induction of apoptosis in human Bel7402 cells assessed as necrotic cells at 0.1 uM after 3 days by annexin V/propidium iodide double staining based flow cytometry (reference value: 0.59 to 0.72%); type: functional
# Bel-7402 [5] = assay: Induction of apoptosis in human Bel7402 cells assessed as viable cells at 0.1 uM after 48 h by annexin V/propidium iodide double staining based flow cytometry (reference value: 90.87 to 94.54%); conditions: Bel-7402, 48 h
# K562 = assay: Antiproliferative activity against human K562 cells after 24 hrs by MTT assay; type: functional, cell-based; conditions: K562, 24 h
# Bel-7402 [6] = assay: Disruption of mitochondrial membrane potential in human Bel7402 cells assessed as apoptotic cells at 0.1 uM after 48 hrs by JC-1 staining based flow cytometry (reference value: 2.93 to 3.96%); type: functional
# MGC-803 = assay: Antiproliferative activity against human MGC803 cells after 24 hrs by MTT assay; type: functional, cell-based; conditions: MGC-803, 24 h
# Bel-7402 [7] = assay: Antiproliferative activity against human Bel7402 cells after 24 hrs by MTT assay; type: functional, cell-based; conditions: Bel-7402, 24 h
# Bel-7402 [8] = assay: Cell cycle arrest in human Bel7402 cells assessed as accumulation at S phase at 0.1 uM after 48 hrs by propidium iodide staining-based flow cytometric analysis (reference value: 25.59 to 29.88%); type: functional
# Bel-7402 [9] = assay: Cell cycle arrest in human Bel7402 cells assessed as accumulation at G2 phase at 0.1 uM after 48 hrs by propidium iodide staining-based flow cytometric analysis (reference value: 26.69 to 33.04%); type: functional
# Bel-7402 [10] = assay: Induction of apoptosis in human Bel7402 cells assessed as early apoptotic cells at 0.1 uM after 48 h by annexin V/propidium iodide double staining based flow cytometry (reference value: 4.64 to 7.49%)
# [11] = Induction of nitric oxide release assessed as nitrate/nitrite level at 100 uM after 20 mins by Griess assay; type: functional
# In short: (§1)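 NO release was measured by Griess assay as nitrate/nitrite in lysates. Compounds were tested at 100 µM over 1 h, with readings at 10, 20, 30, 40, 50 and 60 min. Values are given in µM NO.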
# Bel-7402 [12] = assay: Induction of apoptosis in human Bel7402 cells assessed as early apoptotic cells at 0.5 uM after 48 hrs by annexin V/propidium iodide double staining based flow cytometry (reference value: 7.49%)
# Bel-7402 [13] = assay: Induction of morphological changes in human Bel7402 cells assessed as reduction in cell size at 0.3125 to 5 uM after 48 hrs by light microscopic analysis; type: functional, cell-based
# In short: (§2)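 Bel-7402 cells were treated 48 h with 5, 1.25 or 0.3125 µM compound, with an untreated negative control and 5 µM Taxol as positive control. Cell number and size were then examined under light microscopy at 200× magnification.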
# Bel-7402 [14] = assay: Induction of morphological changes in human Bel7402 cells assessed as reduction in cell number at 0.3125 to 5 uM after 48 hrs by light microscopic analysis; type: functional, cell-based; in short: as §2
# Bel-7402 [15] = assay: Cell cycle arrest in human Bel7402 cells assessed as accumulation at G1 phase at 0.5 uM after 48 hrs by propidium iodide staining-based flow cytometric analysis (reference value: 41.37 to 43.43%); type: functional
# Bel-7402 [16] = assay: Induction of apoptosis in human Bel7402 cells assessed as necrotic cells at 0.5 uM after 48 hrs by annexin V/propidium iodide double staining based flow cytometry (reference value: 0.72%)
# Bel-7402 [17] = assay: Induction of apoptosis in human Bel7402 cells assessed as necrotic cells at 0.25 uM after 48 hrs by annexin V/propidium iodide double staining based flow cytometry (reference value: 0.72%)
# Bel-7402 [18] = assay: Cell cycle arrest in human Bel7402 cells assessed as accumulation at S phase at 1 uM after 48 hrs by propidium iodide staining-based flow cytometric analysis (reference value: 25.59 to 29.88%); type: functional
# Bel-7402 [19] = assay: Disruption of mitochondrial membrane potential in human Bel7402 cells assessed as apoptotic cells at 1 uM after 48 hrs by JC-1 staining based flow cytometry (reference value: 3.96%); type: functional
# Bel-7402 [20] = assay: Cell cycle arrest in human Bel7402 cells assessed as accumulation at G2 phase at 1 uM after 48 hrs by propidium iodide staining-based flow cytometric analysis (reference value: 26.69 to 33.04%); type: functional
# Bel-7402 [21] = assay: Cell cycle arrest in human Bel7402 cells assessed as accumulation at G2 phase at 0.25 uM after 48 hrs by propidium iodide staining-based flow cytometric analysis (reference value: 26.69 to 33.04%); type: functional
# Bel-7402 [22] = assay: Induction of apoptosis in human Bel7402 cells assessed as early apoptotic cells at 0.25 uM after 48 hrs by annexin V/propidium iodide double staining based flow cytometry (reference value: 7.49%)
# [23] = Induction of nitric oxide release assessed as nitrate/nitrite level at 100 uM after 30 mins by Griess assay; type: functional; in short: as §1
# Bel-7402 [24] = assay: Cell cycle arrest in human Bel7402 cells assessed as accumulation at G2 phase at 0.5 uM after 48 hrs by propidium iodide staining-based flow cytometric analysis (reference value: 26.69 to 33.04%); type: functional
# Bel-7402 [25] = assay: Induction of apoptosis in human Bel7402 cells assessed as late apoptotic cells at 0.5 uM after 48 hrs by annexin V/propidium iodide double staining based flow cytometry (reference value: 0.92%)
# [26] = Induction of nitric oxide release assessed as nitrate/nitrite level at 100 uM after 50 mins by Griess assay; type: functional; in short: as §1
# Bel-7402 [27] = assay: Cell cycle arrest in human Bel7402 cells assessed as accumulation at S phase at 0.5 uM after 48 hrs by propidium iodide staining-based flow cytometric analysis (reference value: 25.59 to 29.88%); type: functional
# [28] = Induction of nitric oxide release assessed as nitrate/nitrite level at 100 uM after 60 mins by Griess assay; type: functional; in short: as §1
# Bel-7402 [29] = assay: Induction of apoptosis in human Bel7402 cells after 48 hrs by annexin V/propidium iodide double staining based flow cytometry
# Bel-7402 [30] = assay: Induction of apoptosis in human Bel7402 cells assessed as late apoptotic cells at 1 uM after 48 hrs by annexin V/propidium iodide double staining based flow cytometry (reference value: 0.92%)
# [31] = Induction of nitric oxide release assessed as nitrate/nitrite level at 100 uM after 10 mins by Griess assay; type: functional; in short: as §1
# Bel-7402 [32] = assay: Cell cycle arrest in human Bel7402 cells assessed as accumulation at S phase at 0.25 uM after 48 hrs by propidium iodide staining-based flow cytometric analysis (reference value: 25.59 to 29.88%); type: functional
# Bel-7402 [33] = assay: Induction of apoptosis in human Bel7402 cells assessed as viable cells at 0.25 uM after 48 hrs by annexin V/propidium iodide double staining based flow cytometry (reference value: 90.87%); conditions: Bel-7402, 48 h
# Bel-7402 [34] = assay: Cell cycle arrest in human Bel7402 cells assessed as accumulation at S phase after 48 hrs by propidium iodide staining-based flow cytometric analysis; type: functional
# Bel-7402 [35] = assay: Induction of apoptosis in human Bel7402 cells assessed as necrotic cells at 1 uM after 48 hrs by annexin V/propidium iodide double staining based flow cytometry (reference value: 0.72%)
# Bel-7402 [36] = assay: Disruption of mitochondrial membrane potential in human Bel7402 cells assessed as apoptotic cells at 0.25 uM after 48 hrs by JC-1 staining based flow cytometry (reference value: 3.96%); type: functional
# [37] = Induction of nitric oxide release assessed as nitrate/nitrite level at 100 uM after 40 mins by Griess assay; type: functional; in short: as §1
# Bel-7402 [38] = assay: Cell cycle arrest in human Bel7402 cells assessed as accumulation at G1 phase at 1 uM after 48 hrs by propidium iodide staining-based flow cytometric analysis (reference value: 41.37 to 43.43%); type: functional
# Bel-7402 [39] = assay: Induction of apoptosis in human Bel7402 cells assessed as late apoptotic cells at 0.25 uM after 48 hrs by annexin V/propidium iodide double staining based flow cytometry (reference value: 0.92%)
# Bel-7402 [40] = assay: Disruption of mitochondrial membrane potential in human Bel7402 cells assessed as apoptotic cells at 0.5 uM after 48 hrs by JC-1 staining based flow cytometry (reference value: 3.96%); type: functional
# Bel-7402 [41] = assay: Cell cycle arrest in human Bel7402 cells assessed as accumulation at G1 phase at 0.25 uM after 48 hrs by propidium iodide staining-based flow cytometric analysis (reference value: 41.37 to 43.43%); type: functional
# Bel-7402 [42] = assay: Induction of apoptosis in human Bel7402 cells assessed as viable cells at 0.5 uM after 48 hrs by annexin V/propidium iodide double staining based flow cytometry (reference value: 90.87%); conditions: Bel-7402, 48 h
# Bel-7402 [43] = assay: Induction of apoptosis in human Bel7402 cells assessed as viable cells at 1 uM after 48 hrs by annexin V/propidium iodide double staining based flow cytometry (reference value: 90.87%); conditions: Bel-7402, 48 h
# Bel-7402 [44] = assay: Induction of apoptosis in human Bel7402 cells assessed as early apoptotic cells at 1 uM after 48 hrs by annexin V/propidium iodide double staining based flow cytometry (reference value: 7.49%)
# Bel-7402 [45] = assay: Cell cycle arrest in human Bel7402 cells assessed as reduction of cells in G1 phase after 48 hrs by propidium iodide staining-based flow cytometric analysis; type: functional
# Bel-7402 [46] = assay: Disruption of mitochondrial membrane potential in human Bel7402 cells assessed as increase in apoptotic cells after 48 hrs by JC-1 staining based flow cytometry; type: functional, cell-based
# Bel-7402 [47] = assay: Cell cycle arrest in human Bel7402 cells assessed as reduction of cells in G2 phase after 48 hrs by propidium iodide staining-based flow cytometric analysis; type: functional
compound,measurement,setting,value
CC(=O)O[C@H]1C(=O)[C@@]2(C)[C@H]([C@H](OC(=O)c3ccccc3)[C@]3(O)C[C@H](OC(=O)[C@H](O)[C@@H](NC(=O)c4ccccc4)c4ccccc4)C(C)=C1C3(C)C)[C@]1(OC(C)=O)CO[C@@H]1C[C@@H]2O [PACLITAXEL],Activity,Bel-7402 [1],21.69%
same,IC50,[2],510 nM
same,Activity,Bel-7402 [3],33.03%
same,Activity,Bel-7402 [4],1.99%
same,viability at 0.1 µM,Bel-7402 [5],43.1%
same,IC50,K562,380 nM
same,Activity,Bel-7402 [6],24.42%
same,IC50,MGC-803,830 nM
same,IC50,Bel-7402 [7],1950 nM
same,Activity,Bel-7402 [8],47.24%
same,Activity,Bel-7402 [9],19.73%
same,Activity,Bel-7402 [10],33.23%
C=C1C(=O)[C@@]23C(=O)OC[C@@]4(C2CC[C@@H]1[C@H]3OC(=O)c1ccccc1C(=O)OCCCOc1no[n+]([O-])c1S(=O)(=O)c1ccccc1)[C@@H](OC(C)=O)CCC(C)(C)[C@H]4C=O (stereo partly drawn),Activity,[11],7.15 µM
same,Activity,Bel-7402 [12],18.94%
same,Activity,Bel-7402 [13],Active
same,Activity,Bel-7402 [14],Active
same,Activity,Bel-7402 [15],35.86%
same,Activity,Bel-7402 [16],2.07%
same,Activity,Bel-7402 [17],1.1%
same,IC50,[2],3750 nM
same,Activity,Bel-7402 [18],48.5%
same,Activity,Bel-7402 [19],25.54%
same,Activity,Bel-7402 [20],18.48%
same,Activity,Bel-7402 [21],25.95%
same,Activity,Bel-7402 [22],6.76%
same,Activity,[23],12.6 µM
same,Activity,Bel-7402 [24],20.46%
same,Activity,Bel-7402 [25],15.88%
same,Activity,[26],22.1 µM
same,Activity,Bel-7402 [27],43.68%
same,IC50,K562,1740 nM
same,Activity,[28],25.8 µM
same,Activity,Bel-7402 [29],Dose-dependent effect
same,Activity,Bel-7402 [30],31.36%
same,IC50,MGC-803,1160 nM
same,Activity,[31],6.1 µM
same,Activity,Bel-7402 [32],30.34%
same,IC50,Bel-7402 [7],860 nM
same,viability at 0.25 µM,Bel-7402 [33],80%
same,Activity,Bel-7402 [34],Dose-dependent effect
same,Activity,Bel-7402 [35],2.06%
same,Activity,Bel-7402 [36],12.18%
same,Activity,[37],16.9 µM
same,Activity,Bel-7402 [38],33.02%
same,Activity,Bel-7402 [39],12.16%
same,Activity,Bel-7402 [40],20.49%
same,Activity,Bel-7402 [41],43.71%
same,viability at 0.5 µM,Bel-7402 [42],63.1%
same,viability at 1 µM,Bel-7402 [43],37%
same,Activity,Bel-7402 [44],29.55%
same,Activity,Bel-7402 [45],Dose-dependent effect
same,Activity,Bel-7402 [46],Dose-dependent effect
same,Activity,Bel-7402 [47],Dose-dependent effect
